Key:
Format in all cases: functional, organism-based
Pseudomonas aeruginosa [1] = assay: Susceptibility testing against Pseudomonas aeruginosa PAE_NUH01; R=Resistant
Outline: (§1)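 Disk diffusion susceptibility profiling of P. aeruginosa reference and clinical isolates against empirically used antipseudomonal antibiotics. Each isolate was categorised as susceptible, intermediate or resistant.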

Pseudomonas aeruginosa [2] = assay: Susceptibility testing against Pseudomonas aeruginosa PAE_NUH02; R=Resistant; outline: as §1
Pseudomonas aeruginosa [3] = assay: Susceptibility testing against Pseudomonas aeruginosa PAE_NUH07; R=Resistant; outline: as §1
Pseudomonas aeruginosa [4] = assay: Susceptibility testing against Pseudomonas aeruginosa PAE_NUH22; S=Susceptible
Outline: (§2)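 Disk diffusion susceptibility profiling against a panel of empirically used antipseudomonal antibiotics. Each strain was categorised as susceptible (S) or intermediate (I).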

Pseudomonas aeruginosa [5] = assay: Susceptibility testing against Pseudomonas aeruginosa PAE_NUH23; S=Susceptible; outline: as §2
Pseudomonas aeruginosa [6] = assay: Susceptibility testing against Pseudomonas aeruginosa PAE_NUH24; S=Susceptible; outline: as §2
Pseudomonas aeruginosa [7] = assay: Susceptibility testing against Pseudomonas aeruginosa PAE_NUH25; S=Susceptible; outline: as §2
Pseudomonas aeruginosa [8] = assay: Susceptibility testing against Pseudomonas aeruginosa ATCC 27853; S=Susceptible; outline: as §2
Pseudomonas aeruginosa [9] = assay: Susceptibility testing against Pseudomonas aeruginosa PAE_NUH04; S=Susceptible; outline: as §2
Pseudomonas aeruginosa [10] = assay: Susceptibility testing against Pseudomonas aeruginosa PAE_NUH05; S=Susceptible; outline: as §2
Pseudomonas aeruginosa [11] = assay: Susceptibility testing against Pseudomonas aeruginosa PAE_NUH06; S=Susceptible; outline: as §2
Pseudomonas aeruginosa [12] = assay: Susceptibility testing against Pseudomonas aeruginosa PAE_NUH17; S=Susceptible; outline: as §2
Pseudomonas aeruginosa [13] = assay: Susceptibility testing against Pseudomonas aeruginosa PAE_NUH18; S=Susceptible; outline: as §2
Pseudomonas aeruginosa [14] = assay: Susceptibility testing against Pseudomonas aeruginosa PAE_NUH19; S=Susceptible; outline: as §2
Pseudomonas aeruginosa [15] = assay: Susceptibility testing against Pseudomonas aeruginosa PAE_NUH20; S=Susceptible; outline: as §2
Pseudomonas aeruginosa [16] = assay: Susceptibility testing against Pseudomonas aeruginosa PAE_NUH21; S=Susceptible; outline: as §2
Pseudomonas aeruginosa [17] = assay: Susceptibility testing against Pseudomonas aeruginosa PAE_NUH03; S=Susceptible; outline: as §2
Pseudomonas aeruginosa [18] = assay: Susceptibility testing against Pseudomonas aeruginosa PAE_NUH03; R=Resistant; outline: as §1
Pseudomonas aeruginosa [19] = assay: Susceptibility testing against Pseudomonas aeruginosa PAE_NUH04; R=Resistant; outline: as §1
Pseudomonas aeruginosa [20] = assay: Susceptibility testing against Pseudomonas aeruginosa PAE_NUH05; R=Resistant; outline: as §1
Pseudomonas aeruginosa [21] = assay: Susceptibility testing against Pseudomonas aeruginosa PAE_NUH06; R=Resistant; outline: as §1
Pseudomonas aeruginosa [22] = assay: Susceptibility testing against Pseudomonas aeruginosa PAE_NUH18; R=Resistant; outline: as §1
Pseudomonas aeruginosa [23] = assay: Susceptibility testing against Pseudomonas aeruginosa PAE_NUH19; R=Resistant; outline: as §1
Pseudomonas aeruginosa [24] = assay: Susceptibility testing against Pseudomonas aeruginosa PAE_NUH20; R=Resistant; outline: as §1
Pseudomonas aeruginosa [25] = assay: Susceptibility testing against Pseudomonas aeruginosa PAE_NUH21; R=Resistant; outline: as §1
Pseudomonas aeruginosa [26] = assay: Susceptibility testing against Pseudomonas aeruginosa PAE_NUH22; R=Resistant; outline: as §1
Pseudomonas aeruginosa [27] = assay: Susceptibility testing against Pseudomonas aeruginosa PAE_NUH23; R=Resistant; outline: as §1
Pseudomonas aeruginosa [28] = assay: Susceptibility testing against Pseudomonas aeruginosa PAE_NUH24; R=Resistant; outline: as §1
Pseudomonas aeruginosa [29] = assay: Susceptibility testing against Pseudomonas aeruginosa PAE_NUH25; R=Resistant; outline: as §1
Pseudomonas aeruginosa [30] = assay: Susceptibility testing against Pseudomonas aeruginosa ATCC 27853; R=Resistant; outline: as §1
Pseudomonas aeruginosa [31] = assay: Susceptibility testing against Pseudomonas aeruginosa PAE_NUH21; I=Intermediate; outline: as §2
Pseudomonas aeruginosa [32] = assay: Susceptibility testing against Pseudomonas aeruginosa PAE_NUH22; I=Intermediate; outline: as §2
Pseudomonas aeruginosa [33] = assay: Susceptibility testing against Pseudomonas aeruginosa PAE_NUH23; I=Intermediate; outline: as §1
Pseudomonas aeruginosa [34] = assay: Susceptibility testing against Pseudomonas aeruginosa PAE_NUH24; I=Intermediate; outline: as §1
Pseudomonas aeruginosa [35] = assay: Susceptibility testing against Pseudomonas aeruginosa PAE_NUH01; S=Susceptible; outline: as §2
Pseudomonas aeruginosa [36] = assay: Susceptibility testing against Pseudomonas aeruginosa PAE_NUH02; S=Susceptible; outline: as §2
Pseudomonas aeruginosa [37] = assay: Susceptibility testing against Pseudomonas aeruginosa PAE_NUH07; S=Susceptible; outline: as §2

SMILES | Activity (Pseudomonas aeruginosa [1]) | Activity (Pseudomonas aeruginosa [2]) | Activity (Pseudomonas aeruginosa [3]) | Activity (Pseudomonas aeruginosa [4]) | Activity (Pseudomonas aeruginosa [5]) | Activity (Pseudomonas aeruginosa [6]) | Activity (Pseudomonas aeruginosa [7]) | Activity (Pseudomonas aeruginosa [8]) | Activity (Pseudomonas aeruginosa [9]) | Activity (Pseudomonas aeruginosa [10]) | Activity (Pseudomonas aeruginosa [11]) | Activity (Pseudomonas aeruginosa [12]) | Activity (Pseudomonas aeruginosa [13]) | Activity (Pseudomonas aeruginosa [14]) | Activity (Pseudomonas aeruginosa [15]) | Activity (Pseudomonas aeruginosa [16]) | Activity (Pseudomonas aeruginosa [17]) | Activity (Pseudomonas aeruginosa [18]) | Activity (Pseudomonas aeruginosa [19]) | Activity (Pseudomonas aeruginosa [20]) | further results
CCN1CCN(C(=O)N[C@@H](C(=O)N[C@@H]2C(=O)N3[C@@H]2SC(C)(C)[C@@H]3C(=O)O)c2ccccc2)C(=O)C1=O.C[C@]1(Cn2ccnn2)[C@H](C(=O)O)N2C(=O)C[C@H]2S1(=O)=O | Resistant | Resistant | Resistant | Susceptible | Susceptible | Susceptible | Susceptible | Susceptible | Susceptible | Susceptible | Susceptible | Susceptible | Susceptible | Susceptible | Susceptible | Susceptible | Susceptible | – | – | – | –
C[C@H]1[C@H](NC(=O)/C(=N\OC(C)(C)C(=O)O)c2csc(N)n2)C(=O)N1S(=O)(=O)O | Resistant | Resistant | Resistant | – | – | – | – | Susceptible | – | – | – | Susceptible | – | – | – | – | – | Resistant | Resistant | Resistant | Activity (Pseudomonas aeruginosa [21]): Resistant; Activity (Pseudomonas aeruginosa [22]): Resistant; Activity (Pseudomonas aeruginosa [23]): Resistant; Activity (Pseudomonas aeruginosa [24]): Resistant; Activity (Pseudomonas aeruginosa [25]): Resistant; Activity (Pseudomonas aeruginosa [26]): Resistant; Activity (Pseudomonas aeruginosa [27]): Resistant; Activity (Pseudomonas aeruginosa [28]): Resistant; Activity (Pseudomonas aeruginosa [29]): Resistant
O=C(N[C@H](CO)[C@H](O)c1ccc([N+](=O)[O-])cc1)C(Cl)Cl | Resistant | Resistant | Resistant | – | – | – | – | – | – | – | – | Susceptible | – | – | Susceptible | – | – | Resistant | Resistant | Resistant | Activity (Pseudomonas aeruginosa [30]): Resistant; Activity (Pseudomonas aeruginosa [21]): Resistant; Activity (Pseudomonas aeruginosa [22]): Resistant; Activity (Pseudomonas aeruginosa [23]): Resistant; Activity (Pseudomonas aeruginosa [29]): Resistant; Activity (Pseudomonas aeruginosa [31]): I; Activity (Pseudomonas aeruginosa [32]): I; Activity (Pseudomonas aeruginosa [33]): I; Activity (Pseudomonas aeruginosa [34]): I
CC(O)[C@H]1C(=O)N2C(C(=O)O)=C(SCCNC=N)C[C@H]12 (single isomer, unassigned) | – | – | – | Susceptible | Susceptible | Susceptible | Susceptible | Susceptible | Susceptible | Susceptible | Susceptible | Susceptible | Susceptible | Susceptible | Susceptible | Susceptible | Susceptible | – | – | – | Activity (Pseudomonas aeruginosa [35]): Susceptible; Activity (Pseudomonas aeruginosa [36]): Susceptible; Activity (Pseudomonas aeruginosa [37]): Susceptible

From ChEMBL document CHEMBL1143542, “Structure-activity relationships of bivalent aminoglycosides and evaluation of their microbiological activities” (2005)
